Measurements taken from publication PMC13102995 (Biomedicine & Pharmacotherapy, 2026).
Read-outs that look alike come from different tables or passages of the source. One block for each molecule: values may come before it.

Key:
[1] = tested on: neonatal rat dorsal root ganglion (DRG) neurons; type: cell-based; settings: U73122 5 µM, 1 h; 500 nM capsaicin pulses, 1 µM BK
Method in brief: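 DRG neurons from 3–5-day-old Wistar rats, collagenase IA digested (2.5 mg/mL, 1 h), grown 48 h on 60-electrode arrays (poly-L-lysine/laminin) with NGF and cytosine arabinoside. Test compound (100 µM) or 0.1% DMSO pre-incubated 1 h in serum medium without NGF; PLC inhibitor at 5 µM. Three 30-s pulses of 500 nM capsaicin (P1–P3); bradykinin used at 1 µM.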

PLCβ [2] = assay: PIP2 imaging: BK-induced PLCδ-PH-GFP translocation in HEK293T cells; type: cell-based, Human; settings: PL2003 100 µM, U73122 2 µM, PL2204 1–100 µM; versus vehicle
Method in brief: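 HEK293T transfected with PLCδ-PH-GFP, replated 24 h later on poly-D-lysine and imaged after another 24 h. Pre-incubation 1 h with test compound (1, 10, 100 µM), vehicle or 2 µM U73122. Baseline 30 s in Ca2+-containing solution, pH 7.4, then 250 nM bradykinin for 2 min. Translocation = ΔF/F0; time to maximum timed from onset; IC50 from Hill-equation fit.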

PLCγ = assay: TG-induced store-operated calcium; type: cell-based, human; settings: U73122 2 µM, 1 h; 1 µM TG; HaCaT; mean ± SEM, N = 2
Method in brief: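 HaCaT on coverslips used 48 h after plating, loaded with 6 µg/mL Fluo-4 AM/0.05% Pluronic plus test compound (100 µM), 0.1% DMSO or 2 µM U73122 for 1 h, then washed ≥20 min. In Ca2+-free solution, 1 µM thapsigargin/0.1 mM EGTA for 3 min, then 2 mM Ca2+ to trigger SOC entry. Cells ≥20 AFU analysed; ΔFSOC/ΔFTG normalised to vehicle.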

PLCβ [3] = type: cell-based, Human; settings: U73122 2 µM, HEK293, mean ± SEM; for inhibition of ACh-induced intracellular Ca2+ response: 1 h, 1 µM ACh
[4] = Solubility and aggregation observed on preparation of the peptides; type: physicochemical; settings: observation
PLCβ3 = target: T1, PLCβ3 (Homo sapiens, UniProt Q01970); assay: Surface plasmon resonance binding to pulled-down PLCβ3; settings: 12.5–200 µM, multi-cycle, HBS-EP+ buffer, 25 °C
T1 sequence (Q01970 1-1234): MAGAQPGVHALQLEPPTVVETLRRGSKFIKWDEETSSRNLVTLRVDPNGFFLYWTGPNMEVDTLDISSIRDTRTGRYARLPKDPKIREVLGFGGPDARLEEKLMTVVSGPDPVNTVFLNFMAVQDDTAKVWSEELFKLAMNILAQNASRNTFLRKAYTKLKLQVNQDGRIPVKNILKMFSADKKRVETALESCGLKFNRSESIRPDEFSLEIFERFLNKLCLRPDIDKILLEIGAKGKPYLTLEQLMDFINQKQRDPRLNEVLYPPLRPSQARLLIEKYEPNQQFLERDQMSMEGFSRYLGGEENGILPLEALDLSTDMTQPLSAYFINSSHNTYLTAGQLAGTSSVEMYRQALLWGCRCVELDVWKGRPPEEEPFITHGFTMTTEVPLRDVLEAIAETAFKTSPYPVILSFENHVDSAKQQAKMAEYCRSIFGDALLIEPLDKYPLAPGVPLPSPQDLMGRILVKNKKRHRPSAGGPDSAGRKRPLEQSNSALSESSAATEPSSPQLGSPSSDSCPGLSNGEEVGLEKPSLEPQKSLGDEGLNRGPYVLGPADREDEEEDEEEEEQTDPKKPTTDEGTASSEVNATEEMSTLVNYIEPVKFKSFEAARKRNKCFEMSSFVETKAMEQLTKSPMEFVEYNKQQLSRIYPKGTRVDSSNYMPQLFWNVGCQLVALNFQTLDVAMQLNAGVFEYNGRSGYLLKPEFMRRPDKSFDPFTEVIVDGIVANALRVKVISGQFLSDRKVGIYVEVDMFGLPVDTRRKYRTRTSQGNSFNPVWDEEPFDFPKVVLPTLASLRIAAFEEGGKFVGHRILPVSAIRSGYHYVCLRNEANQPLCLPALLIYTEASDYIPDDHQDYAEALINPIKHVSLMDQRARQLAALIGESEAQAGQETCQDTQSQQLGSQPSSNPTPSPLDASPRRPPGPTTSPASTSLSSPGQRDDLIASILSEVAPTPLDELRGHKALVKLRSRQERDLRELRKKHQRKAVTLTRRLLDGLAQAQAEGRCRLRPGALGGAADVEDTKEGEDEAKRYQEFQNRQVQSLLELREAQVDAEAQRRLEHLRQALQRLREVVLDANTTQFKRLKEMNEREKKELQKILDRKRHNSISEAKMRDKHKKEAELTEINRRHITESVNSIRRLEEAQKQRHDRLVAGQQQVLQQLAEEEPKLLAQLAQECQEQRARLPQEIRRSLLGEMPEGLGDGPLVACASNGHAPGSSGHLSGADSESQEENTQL
Method in brief: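 Multi-cycle SPR at 25 °C. Peptides at 12.5–200 µM, including a randomized control peptide, in HBS-EP+, injected over active and reference flow cells for 250 s at 5 µL/min, with return to baseline between cycles. Reference-subtracted binding levels were read at the end of injection after baseline subtraction.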

Molecule: COc1ccc2c(c1)CC[C@@H]1[C@@H]2CC[C@]2(C)[C@@H](NCCCCCCN3C(=O)C=CC3=O)CC[C@@H]12 [Peptide U73122, 1-(6-((17β-3-methoxyestra-1,3,5(10)-trien-17-yl)amino)hexyl)-1H-pyrrole-2,5-dione]
inhibition of BK-induced TRPV1 sensitization (P3 - P2) [1]: did not significantly attenuate
time to reach maximum PLCδ-PH-GFP translocation (PLCβ [2]): does not modify
SOC activity (ΔFSOC / ΔFTG normalized to vehicle) (PLCγ): 55.4 ± 9.4
inhibition of ACh-induced intracellular Ca2+ response (PLCβ [3]; experiment of Fig. 2B): 40.5 ± 9.4%
inhibition of ACh-induced intracellular Ca2+ response (PLCβ [3]; experiment of Fig. 2C): 65.4 ± 4.3%
inhibition of ACh-induced intracellular Ca2+ response (PLCβ [3]; experiment of Fig. 2D): 51.9 ± 7.5%
percentage of ACh-responsive cells normalized to vehicle (PLCβ [3]; experiment of Fig. 2C): 66.7 ± 9.3%
percentage of ACh-responsive cells normalized to vehicle (PLCβ [3]; experiment of Fig. 2D): 62.0 ± 12.0%

Molecule: Ac-IYSSNV-NH2 [PL2005]
solubility ([4]; in different solvents): solubility problems in different solvents
aqueous solubility ([4]; prepared in 0.4% DMSO in extracellular solution): poor aqueous solubility

binding to pulled-down PLCβ3 (SPR) (PLCβ3): strongly reduced binding levels
Molecule: Ac-IVSNRYSK-NH2 [randomized PL2204]
